Results taken from ChEMBL document CHEMBL1135690, “Benzodiazepine receptor ligands. 7. Synthesis and pharmacological evaluation of new 3-esters of the 8-chloropyrazolo[5,1-c][1,2,4]benzotriazine 5-oxide. 3-(2-Thienylmethoxycarbonyl) derivative: an anxioselective agent in rodents” (J Med Chem, 2002).

What was measured:
[1] = biological target: GABA-A receptor; anion channel (Homo sapiens) (UniProt P14867+P47870+P18507+P28472+P48169+Q99928+Q9UN88+P34903+O00591+O14764+Q8N1C3+P18505+P78334+P47869+P31644+Q16445); test: Percent inhibition [3H]Ro-151788 binding to Benzodiazepine receptor from bovine brain membrane at 10 uM; conditions: Bos taurus, target entry is the homologue from another species
[2] = biological target: GABA-A receptor; anion channel; parameters: species or system Bos taurus
[3] = system: Mus musculus; test: Anxiolytic activity in mice using light-dark box and % time spent in light was reported at 10 mg/kg peroral dose; format: functional; conditions: route oral
In short: (§1)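 Male CD-1 mice (22–24 g) given drug po in 1% carboxymethylcellulose (10 mL/kg). Each mouse placed in the centre of the lighted area facing away from the dark compartment and allowed to explore for 5 min; time spent in the illuminated side and number of transfers between compartments recorded. Tests run between 10:00 and 15:00.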

[4] = system: Mus musculus; test: Motor coordination of mouse as number of falls in 30 sec was reported after 10 mg/kg peroral dose using rotarod test; format: functional; conditions: route oral
In short: (§2)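 Male CD-1 mice are dosed po in 1% CMC (flumazenil ip). Falls from a rota rod turning at 24 rpm are counted over 30 s, 25 min after drug administration, and compared with vehicle-treated mice. Means ± SEM.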

[5] = system: Mus musculus; test: Percent anticonvulsant activity against pentylenetetrazole (PTZ)-induced attacks at 10 mg/kg peroral dose; format: functional; conditions: route oral
In short: (§3)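 Male CD-1 mice dosed po in 1% carboxymethylcellulose, 30 min before PTZ (90 mg/kg sc, in 0.9% saline). Occurrence of clonic generalized convulsions noted over 30 min; χ² analysis vs control mice.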

[6] = system: Mus musculus; test: Anxiolytic activity in mice using light-dark box and no. of transfers between compartments were reported at 10 mg/kg peroral dose; format: functional; conditions: route oral; in short: as §1
[7] = system: Mus musculus; test: Anxiolytic activity in mice using light-dark box and % time spent in light was reported at 3 mg/kg peroral dose; format: functional; conditions: route oral; in short: as §1
[8] = system: Mus musculus; test: Percent anticonvulsant activity against pentylenetetrazole (PTZ)-induced attacks at 3 mg/kg peroral dose; format: functional; conditions: route oral; in short: as §3
[9] = system: Mus musculus; test: Percent anticonvulsant activity against pentylenetetrazole (PTZ)-induced attacks at 30 mg/kg peroral dose; format: functional; conditions: route oral; in short: as §3
[10] = system: Mus musculus; test: Motor coordination of mouse as number of falls in 30 sec was reported after 30 mg/kg peroral dose using rotarod test; format: functional; conditions: route oral
In short: (§4)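 Male CD-1 mice dosed po (suspension in 1% carboxymethylcellulose, 10 mL/kg). Rota rod turning at 24 rpm; falls from the rod counted over 30 s, 25 min after drug administration.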

[11] = system: Mus musculus; test: Motor coordination of mouse as number of falls in 30 sec was reported after 3 mg/kg peroral dose using rotarod test; format: functional; conditions: route oral; in short: as §4
[12] = system: Mus musculus; test: Anxiolytic activity in mice using light-dark box and no. of transfers between compartments were reported at 3 mg/kg peroral dose; format: functional; conditions: route oral; in short: as §1
[13] = Displacement of [3H]Ro-151788 from rat GABA-A receptor alpha-5-beta-3-gamma-2 subunits expressed in HEK293 cells; format: cell-based
In short: (§5)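 Recombinant rat GABA-A subtypes are stably expressed in HEK293 cells grown in MEM/EBSS with 10% FCS at 37 °C. Membranes are made in 10 mM potassium phosphate pH 7.4 and resuspended with 100 mM KCl. Incubation uses 1–2 nM [3H]Ro15-1788 with compound at 10^-9–10^-5 M (≥6 concentrations), 1 h at 4 °C. […] Ki comes from Cheng–Prusoff, n=5, in triplicate.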

[14] = system: Mus musculus; test: Motor coordination of mouse as number of falls in 30 sec was reported after 100 mg/kg peroral dose using rotarod test; format: functional; conditions: route oral; in short: as §4
[15] = system: Mus musculus; test: Anxiolytic activity in mice using light-dark box and % time spent in light was reported at 30 mg/kg peroral dose; format: functional; conditions: route oral; in short: as §1
[16] = system: Mus musculus; test: Anxiolytic activity in mice using light-dark box and % time spent in light was reported at 100 mg/kg peroral dose; format: functional; conditions: route oral; in short: as §1
[17] = system: Mus musculus; test: Anxiolytic activity in mice using light-dark box and no. of transfers between compartments were reported at 100 mg/kg peroral dose; format: functional; conditions: route oral; in short: as §1
[18] = system: Mus musculus; test: Anxiolytic activity in mice using light-dark box and no. of transfers between compartments were reported at 30 mg/kg peroral dose; format: functional; conditions: route oral; in short: as §1
[19] = system: Mus musculus; test: Percent anticonvulsant activity against pentylenetetrazole (PTZ)-induced attacks at 100 mg/kg peroral dose; format: functional; conditions: route oral; in short: as §3
[20] = system: Mus musculus; test: Anxiolytic activity in mice using light-dark box and no. of transfers between compartments were reported at 0.3 mg/kg peroral dose; format: functional; conditions: route oral
In short: (§6)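 Light-dark box in male CD-1 mice. Ligands are given po in 1% CMC, flumazenil ip. Each mouse is placed in the centre of the lit area facing away from the dark one and explores for 5 min. Time in the illuminated side and number of transfers between compartments are recorded. Means ± SEM.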

[21] = system: Mus musculus; test: Motor coordination of mouse as number of falls in 30 sec was reported after 0.3 mg/kg peroral dose using rotarod test; format: functional; conditions: route oral; in short: as §2
[22] = system: Mus musculus; test: Anxiolytic activity in mice using light-dark box and no. of transfers between compartments were reported at 1 mg/kg peroral dose; format: functional; conditions: route oral; in short: as §6
[23] = system: Mus musculus; test: Anxiolytic activity in mice using light-dark box and % time spent in light was reported at 1 mg/kg peroral dose; format: functional; conditions: route oral; in short: as §6
[24] = system: Mus musculus; test: Motor coordination of mouse as number of falls in 30 sec was reported after 1 mg/kg peroral dose using rotarod test; format: functional; conditions: route oral; in short: as §2
[25] = system: Mus musculus; test: Percent anticonvulsant activity against pentylenetetrazole (PTZ)-induced attacks at 1 mg/kg peroral dose; format: functional; conditions: route oral
In short: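 Male CD-1 mice are dosed po in 1% CMC (flumazenil ip). PTZ (90 mg/kg sc, in 0.9% saline) is injected 30 min later. Clonic generalized convulsions are scored over 30 min, with % protection compared with controls by χ2 analysis.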

[26] = Anticonvulsant activity electroshock induced convulsions and % lethality obtained at dose of 10 mg/kg; conditions: mouse, in vivo
[27] = Displacement of [3H]-Ro-15-1788 from rat GABA-A receptor alpha-2-beta-2-gamma-2 subunits expressed in HEK293 cells; format: cell-based; in short: as §5
[28] = system: Mus musculus; test: Motor coordination of mouse as number of falls in […] was reported after 10 mg/kg peroral dose using rotarod test; format: functional; conditions: route oral

Compound: O=C(OCc1ccoc1)c1cnn2c1n[n+]([O-])c1ccc(Cl)cc12 [listing 1 of 2 here]
- inhibition [1]: 96%

Compound: O=C(Cc1cnn2c1n[n+]([O-])c1ccc(Cl)cc12)Oc1ccccc1
- inhibition [1]: 79%

Compound: COc1ccccc1COC(=O)c1cnn2c1nnc1ccc(Cl)cc12
- inhibition [1]: 97%
- Ki [2]: 1.7 nM

Compound: CN1C(=O)CN=C(c2ccccc2)c2cc(Cl)ccc21.O=C(OCc1ccsc1)c1cnn2c1n[n+]([O-])c1ccc(Cl)cc12
- Activity [3]: 149.16%
- No. of falls [4]: 0.55
- Activity [5]: 100%
- No. of transfers [6]: 27.9

Compound: O=C(OCc1ccsc1)c1cnn2c1n[n+]([O-])c1ccc(Cl)cc12 [listing 1 of 2 here]
- Activity [3]: 91.84%
- No. of falls [4]: 0.36
- Activity [7]: 110.3%
- Activity [5]: 18.2%
- Activity [8]: 30%
- Ki [2]: 13.3 nM
- No. of transfers [6]: 16
- Activity [9]: 9%
- No. of falls [10]: 0.27
- No. of falls [11]: 0.2
- No. of transfers [12]: 15.7

Compound: O=C(Cc1cnn2c1n[n+]([O-])c1ccc(Cl)cc12)OCc1cccs1
- inhibition [1]: 35%

Compound: Cc1ccccc1OC(=O)CC1C=NN2c3cc(Cl)ccc3[N+]([O-])=NC12 (configuration not stated)
- inhibition [1]: 70%

Compound: O=C(OCc1ccsc1)c1cnn2c1n[n+]([O-])c1ccc(Cl)cc12 [listing 2 of 2 here]
- inhibition [1]: 97%

Compound: COc1ccccc1COC(=O)C1C=NN2c3cc(Cl)ccc3[N+]([O-])=NC12 (configuration not stated)
- inhibition [1]: 100%
- Ki [2]: 1 nM

Compound: CCOC(=O)Cc1cnn2c1n[n+]([O-])c1ccc(Cl)cc12
- inhibition [1]: 53%

Compound: COc1ccccc1OC(=O)CC1C=NN2c3cc(Cl)ccc3[N+]([O-])=NC12 (configuration not stated)
- inhibition [1]: 88%
- Ki [2]: 171 nM

Compound: Cc1ccc(-c2nc3ccc(C)cn3c2CC(=O)N(C)C)cc1 [ZOLPIDEM]
- Ki [13]: > 1000 nM

Compound: O=C(OCc1ccco1)c1cnn2c1n[n+]([O-])c1ccc(Cl)cc12 [listing 1 of 2 here]
- inhibition [1]: 100%

Compound: O=C(OCC1CCOC1)c1cnn2c1n[n+]([O-])c1ccc(Cl)cc12 (configuration not stated)
- inhibition [1]: 85%
- Ki [2]: 680 nM

Compound: COc1ccccc1COC(=O)Cc1cnn2c1n[n+]([O-])c1ccc(Cl)cc12
- inhibition [1]: 50%

Compound: CN1C(=O)CN=C(c2ccccc2)c2cc(Cl)ccc21.O=C(OCc1ccoc1)c1cnn2c1n[n+]([O-])c1ccc(Cl)cc12
- No. of falls [4]: 0.44
- Activity [5]: 88.9%

Compound: O=C(OCc1ccoc1)c1cnn2c1n[n+]([O-])c1ccc(Cl)cc12 [listing 2 of 2 here]
- Activity [3]: 118.95%
- No. of falls [4]: 0.2
- Activity [5]: 20%
- Activity [8]: 0%
- Ki [2]: 11.4 nM
- No. of falls [14]: 0.18
- Activity [15]: 132.27%
- Activity [16]: 127.18%
- No. of transfers [6]: 16.57
- No. of transfers [17]: 19.7
- No. of transfers [18]: 20.4
- Activity [9]: 30%
- No. of falls [10]: 0.1
- Activity [19]: 36.4%
- No. of falls [11]: 0.14

Compound: O=C(OCc1cccs1)c1cnn2c1n[n+]([O-])c1ccc(Cl)cc12
- inhibition [1]: 93%

Compound: O=C(OCc1ccncc1)c1cnn2c1n[n+]([O-])c1ccc(Cl)cc12
- inhibition [1]: 100%
- Ki [2]: 44 nM

Compound: CN1C(=O)CN=C(c2ccccc2)c2cc(Cl)ccc21.O=C(OCc1cccs1)c1cnn2c1n[n+]([O-])c1ccc(Cl)cc12
- Activity [8]: 50%
- No. of falls [11]: 0.3

Compound: O=C(Cc1cnn2c1n[n+]([O-])c1ccc(Cl)cc12)OCc1ccsc1
- inhibition [1]: 45%

Compound: CN1C(=O)CN=C(c2ccccc2)c2cc(Cl)ccc21 [DIAZEPAM]
- No. of transfers [20]: 22
- Ki [13]: 9.8 nM
- Activity [7]: 243.2%
- No. of falls [21]: 0.39
- Activity [8]: 100%
- No. of transfers [22]: 23.2
- Activity [23]: 159.3%
- No. of falls [24]: 0.78
- Activity [25]: 93.8%
- No. of falls [11]: 1.6
- mortality [26]: 0%
- Ki [27]: 7.8 nM
- No. of transfers [12]: 16.5

Compound: O=C(OCc1ccco1)c1cnn2c1n[n+]([O-])c1ccc(Cl)cc12 [listing 2 of 2 here]
- Activity [3]: 96.8%
- Activity [5]: 27.3%
- No. of falls [28]: 0.27
- Ki [2]: 24.4 nM
- No. of falls [14]: 0.45
- Activity [15]: 125.02%
- Activity [16]: 96.16%
- No. of transfers [6]: 15.71
- No. of transfers [17]: 14
- No. of transfers [18]: 18.6
- Activity [9]: 7.7%
- No. of falls [10]: 0.08
- Activity [19]: 27.3%

Compound: O=C(OCc1cccs1)c1cnn2c1nnc1ccc(Cl)cc12
- inhibition [1]: 96%
- Ki [2]: 6.26 nM

Compound: O=C(Cc1cnn2c1n[n+]([O-])c1ccc(Cl)cc12)OCc1ccccc1
- inhibition [1]: 32%

Compound: CC(OC(=O)c1cnn2c1n[n+]([O-])c1ccc(Cl)cc12)c1ccccc1 (configuration not stated)
- inhibition [1]: 95%
- Ki [2]: 138 nM

Compound: CCOC(=O)c1ncn2c1CN(C)C(=O)c1cc(F)ccc1-2.O=C(OCc1cccs1)c1cnn2c1n[n+]([O-])c1ccc(Cl)cc12
- Activity [16]: 124.08%
- No. of transfers [17]: 23

Compound: CCOC(=O)c1ncn2c1CN(C)C(=O)c1cc(F)ccc1-2.CN1C(=O)CN=C(c2ccccc2)c2cc(Cl)ccc21
- No. of falls [14]: 0.4
- Activity [15]: 154.8%
- Activity [16]: 107%
- No. of transfers [17]: 15.6
- No. of transfers [18]: 23
- Activity [19]: 20%

Compound: CC(C)OC(=O)c1cnn2c1n[n+]([O-])c1ccc(Cl)cc12
- inhibition [1]: 97%
- Ki [2]: 272 nM

Compound: CN1C(=O)CN=C(c2ccccc2)c2cc(Cl)ccc21.O=C(OCc1ccco1)c1cnn2c1n[n+]([O-])c1ccc(Cl)cc12
- Activity [3]: 142.02%
- No. of falls [4]: 1.55
- Activity [5]: 88.9%
- No. of transfers [6]: 27.1

Compound: O=C(CC1C=NN2c3cc(Cl)ccc3[N+]([O-])=NC12)Oc1ccccc1Cl (configuration not stated)
- inhibition [1]: 87%
- Ki [2]: 489 nM
